Laboratory results published in ChEMBL document CHEMBL4513216, “Probing the Open Global Health Chemical Diversity Library for Multistage-Active Starting Points for Next-Generation Antimalarials” (ACS Infect Dis, 2020).

Assay: Toxicity liver stage against HepG2, at 10uM
Format: cell-based
Set-up: test concentration 10 uM, cell line HepG2-A16-CD81EGFP
Settings: human, HepG2-A16-CD81EGFP cells; read-out: INHIBITION
Summary of the method: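 Uninfected HepG2-A16-CD81EGFP cells, 3 × 10^3 per well, 1536-well, plated on prespotted compound at 10 μM final, parasite-free screening media added to match infected plates; puromycin 10 μM positive, DMSO 0.5% negative; run in parallel with 48 h PbLuc assay at 37 °C, 5% CO2; viability by CellTiter-Glo luminescence, normalized to controls.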

Structure (SMILES) | cytotoxicity at 10 µM
O=C(c1nc(Cc2c[nH]c3ccccc23)no1)N1CCOCC1 | 11.1%
C[C@@H](O)CNC(=O)c1nc(CC(=O)Nc2cccc(C(F)(F)F)c2)no1 | 8.35%
CC1=Nc2c(c(=O)[nH]n2C(C)C)C(c2ccsc2)S1 (configuration not stated) | -2.92%
Cn1c(CN2CCOCC2)cc(=O)c(O)c1CN1CCCCC1 | -3.15%
Cc1noc(C)c1C(=O)Nc1ccc2ncn(CC(C)C)c(=O)c2c1 | 8.75%
COCCn1cnc(-c2nc(C(=O)N3CCOCC3)c3ccccn23)c1 | -10.3%
COCC1CN(C(=O)Cc2cccs2)Cc2nnn(CC3CC3)c21 (configuration not stated) | 5.98%
Cc1nc(N2CCOCC2)nc2c1CCN(C(=O)C1CC1)CC2 | 2.23%
O=C(c1ccc[nH]1)N1CCOCC2(CCN(C3CCOCC3)C2)C1 (configuration not stated) | 10.7%
COC(=O)Cn1cccc(S(=O)(=O)N2CCC(C)CC2)c1=O | -2.85%
CC(C)(C)C(=O)Cn1nc(-c2ccccc2F)ccc1=O | -8.46%
O=C(NCCCN1CCOCC1)c1cccc(OCc2ccccc2)c1 | -4.87%
COc1ccc(N2CCN(C(=O)C(C)n3cc(Br)cn3)CC2)cc1 (configuration not stated) | 11.4%
COCCNc1cc(C)nn2cnnc12 | -1.63%
Cn1c(=O)oc2cc(S(=O)(=O)N3CCCCC3)c(Cl)cc21 | 19%
CCn1ncc(CN(C)C(=O)c2ccn(C)n2)c1C | 6.5%
COc1cc(C2SCC(=O)Nc3[nH]ncc32)cc2c1OCO2 (configuration not stated) | 5.28%
CCNC(=O)c1nnc2ccc(N3CCOCC3)cc2n1 | 3.56%
O=C(CC1CC1)N1C[C@@H](O)[C@H](N2CCN(c3ccccc3)CC2)C1 | -0.38%
O=C(CC1CCCC1)N1CCCC1c1ccc(CN2CCOCC2)cn1 (configuration not stated) | 1.37%
O=C1Nc2ccccc2CNC12CCN(CC1CCCC1)CC2 | 6.39%
CC(C)CNC(=O)c1cc(C2CC2)nc2c1c(C1CCCN1)nn2C (configuration not stated) | 15.9%

Structure (SMILES) | cytotoxicity at 10 µM
O=C(N1CCCCC1)N1CCN(c2ccc(Cl)nn2)C(=O)C1 | 8.24%
CC(C)(C)c1n[nH]c(C2CN(CCNC3CCCCC3)CCO2)n1 (configuration not stated) | 6.86%
CC(=O)c1c(C)cc(C)c(CS(=O)(=O)c2nccn2C)c1C | -4.28%
FC(F)(F)C1CCCn2c(CNCc3cccs3)nnc21 (configuration not stated) | 3.79%
Cc1ccc(CC(=O)N2CCCCC2Cn2cccn2)cn1 (configuration not stated) | -130%
Cc1n[nH]c(C)c1NC(=O)CN1CCCC1Cn1cncn1 (configuration not stated) | 15.5%
COc1cccc(CNCCc2cc(F)cc3c2OCOC3)c1OC | 4.32%
CC/C=C(/C)C(=O)N1CCN(C2=NCC(C)S2)CC1 (configuration not stated) | -145%
CCN(Cc1ccoc1)C(C(N)=O)c1ccc(C#N)cc1 (configuration not stated) | -18.6%
COc1cccc(CNCCNS(=O)(=O)Cc2ccccc2)c1 | 13.4%
COc1ccc(C)c2c1N(C(=O)c1ccc3nnc(C)n3c1)CCC2 | 2.84%
CCOc1ccc(NC(=O)N2CCC(n3cncn3)CC2)cc1Cl | -7.22%
Cc1cnn(CCCNCc2csc(COc3ccccc3)n2)c1 | 5.34%
CC(=O)Nc1cc(Br)cnc1OCC(F)(F)F | 5.69%
COc1ccc(N2CCCN(CC(=O)N3CCNC(=O)C3)CC2)cc1 | 6.06%
CS(=O)(=O)c1cc(S(N)(=O)=O)ccc1NCC1CCCO1 (configuration not stated) | 6.26%
CN(Cc1ccco1)Cc1ccccc1CNC(=O)c1ccc[nH]1 | -4.11%
CCc1ncc2c(n1)CN(Cc1nnc(C)o1)CC2 | -12.1%
CC1c2ncc(Cn3cccn3)n2CCN1S(=O)(=O)C1CC1 (configuration not stated) | -108%
COCCN1CCN(c2cc(OC)ncn2)Cc2ccc(C)nc21 | -99.2%
Cn1ccc(-c2cc(C(=O)N3CCOCC3)c3ccccn23)n1 | 7.9%
COCCNC(=O)[C@H]1C[C@@H]2CCN(Cc3ccoc3)C[C@H]2O1 | 2.31%

Structure (SMILES) | cytotoxicity at 10 µM
CN(Cc1cc(C(C)(C)C)n[nH]1)C(=O)c1c[nH]nc1-c1cccc(F)c1 | -3.39%
CCCSCC(=O)N1CCCC(CO)(CCC)C1 (configuration not stated) | 4.86%
Cc1ccc(O)c(CN2CCCCC2CCN2CCOCC2)c1 (configuration not stated) | 4.25%
COC(=O)c1ccc(CNC(=O)CN2C[C@@H](NC(C)=O)[C@H](C(C)C)C2)o1 | -0.921%
COCCCC1(C(=O)O)CCCN(C(=O)c2ccc(C(C)C)[nH]c2=O)C1 (configuration not stated) | -52.9%
Cc1ccc([C@@H]2CN(C(=O)CCc3cc(Cl)no3)C[C@H]2N(C)C)cc1 | 6.74%
COc1ncccc1C1CC(=O)NCc2nc3ccccn3c21 (configuration not stated) | -5.72%
N#Cc1c(C2CCOC2)cc(-c2ccc(N3CCCCC3)cc2)nc1N (configuration not stated) | -8.78%
Nc1cc(C(=O)N2CCOC(Cc3cccc(C(F)(F)F)c3)C2)ccn1 (configuration not stated) | -1.97%
O=C(O)C1(Oc2cccc(F)c2)CCN(c2ccncc2)CC1 | 0.423%
Cc1cc(CN(C)c2nc(-c3ccco3)nc3c2CCN(C)CC3)on1 | 9.34%
Cc1c[nH]c(CN(C)C(=O)[C@@]23CNC[C@@H]2CN(c2ncccn2)C3)n1 | -2.4%
Cc1nnc(N2CCC(CCn3ccnc3C)CC2)o1 | -8.14%
O=C1CC(c2ncc(-c3ccc4c(c3)OCCO4)[nH]2)CN1C1CC1 (configuration not stated) | -4.62%
Cc1cnc(C)c(N2CCN(CCCc3[nH]nc(C)c3C)CC2)n1 | -10%
C=C(C)COc1cccc(C(=O)N(C)C(C)c2c(C)n[nH]c2C)c1 (configuration not stated) | 2.8%
O=C(O)c1ccnc(-c2ccnc(N3CCC(F)(F)CC3)n2)c1 | -12.3%
NCCN1C(=O)CC[C@H]2CN(Cc3ccc4occc4c3)CC[C@H]21 | -1.14%
CCc1cnc(N)nc1NCCn1cc(Cl)cn1 | 1.5%
CC(=O)NCCn1ccnc1-c1cccc(C(C)N(C)C)c1 (configuration not stated) | 2.4%
Cc1cc(C(=O)N2C[C@@H](CN3CCOCC3)C[C@H](CO)C2)nc(C)n1 | 3.63%
O=C(NCc1ccccc1-n1cccn1)C1CC2(CCNCC2)CN1 (configuration not stated) | -0.413%

Structure (SMILES) | cytotoxicity at 10 µM
CCCc1nc(CN(CC)C(=O)c2ccc(OC)c(OC)c2)no1 | -6.93%
COc1ccccc1OCCCN1CC=C(c2cnn(C)c2)CC1 | 8.32%
CCCN(Cc1nccn1C)C(=O)c1cc(C(C)C)on1 | 4.24%
CCn1cncc1CNC(=O)c1ccc(C2CCCN2C(=O)COC)s1 (configuration not stated) | 6.48%
CCc1cc(N2CCC(NCCc3nc(C)c(C)s3)CC2)nc(C)n1 | 0.902%
CC(C)(C)NC(=O)c1ccccc1NC(=O)c1ccncc1 | -10.3%
O=C(O)C(c1ccc2c(c1)OCCO2)N1CCC(N2CCOCC2)CC1 (configuration not stated) | -0.809%
O=C(c1cc(=O)[nH]c(=O)[nH]1)N1CCCCC1c1ccc(F)cc1 (configuration not stated) | -10.2%
CC(C)c1nc(C2CCCN(C(=O)c3ccc(N(C)C)nn3)C2)no1 (configuration not stated) | -9.71%
CCN(CC)c1ccc(C(=O)N2CCC(c3nc(C)no3)CC2)cn1 | -7.42%
CN(CC(=O)N1CCCC1)C(=O)Cc1csc(-c2ncccn2)n1 | -9.51%
O=C(NCc1ccc(-c2ccn[nH]2)cc1)N1CCC(N2CCCC2)C1 (configuration not stated) | -8.35%
Cc1cccc(-c2ccc(C(=O)NCC(C)(C)C(N)=O)c(=O)[nH]2)c1 | -10.5%
CNC(=O)C1CCC(NC(=O)N(C)Cc2c(C)noc2C)CC1 (configuration not stated) | -13.7%
O=C(Nc1cn[nH]c1)c1ccc(O)nc1 | -1.09%
CC(C)c1nc(C2CCCN2CC(=O)N2CCNC2=O)no1 (configuration not stated) | -8.96%
CC(NC(=O)NCCn1ccnc1)c1ccc2c(c1)NC(=O)CO2 (configuration not stated) | -7.36%
COc1ccc2cc(C(=O)N3CCCCC3CC(N)=O)[nH]c2c1 (configuration not stated) | -12.3%
O=C(NCCNC(=O)c1scnc1Cl)c1ccccc1 | 8.45%
CCc1n[nH]c(C2CN(Cc3nccn3CC)CCO2)n1 (configuration not stated) | -1.85%
CC(C)c1nccn1C1CCCN(C(=O)c2ccc3[nH]nnc3c2)C1 (configuration not stated) | 1.9%
O=C1CCCCN1c1cccc(CNC2CCCC2)c1 | 6.86%

Structure (SMILES) | cytotoxicity at 10 µM
CN(Cc1cn2c(n1)CN(C(=O)CC1CC1)CC2)Cc1ccco1 | -2.21%
CC(=O)N1CC(=O)N(c2cnn(C)c2)CC12CCN(CC1CC1)C2 (configuration not stated) | -2.58%
CNC(=O)[C@H]1C[C@@H]2CN(S(=O)(=O)c3ccccc3)C[C@@H]2N1C | -5.27%
O=C(c1cccc(Cl)c1)N1CC[C@H]2[C@H]1CCN2CC1CCOCC1 | -0.696%
O=C(Cc1ccsc1)N1C[C@@H]2COC[C@]2(COCc2cccnc2)C1 | 2.98%
O=C(Cc1ccsc1)N1C[C@@H]2OCCN(CC3CCCO3)[C@@H]2C1 (some centres not stated) | -4.42%
O=C([C@@H]1CCO[C@@H]2CCN(Cc3ccc(F)cc3)C[C@H]21)N1CCCCO1 | 11.9%
CN(C)C(=O)N1CCC2(CC1)CN(Cc1ccccn1)C(=O)CO2 | 2.99%
CCCS(=O)(=O)N1Cc2nccn2CC(CN2CCCC2)C1 (configuration not stated) | -131%
CS(=O)(=O)NCc1cnc2n1CCN(Cc1ccsc1)CC2 | -7.96%
CCC1=N[C@@]2(CC[C@@H]3CN(Cc4cccc(Cl)c4)C[C@@H]32)C(=O)N1C | -102%
Fc1ccccc1CN1CCCC2(CCN(c3ncccn3)CC2)C1 | -132%
O=C(CC1CC1)N1CCC2(CC1)CN(c1cccnc1)C(=O)CO2 | -90.8%
CC(C)CN1CCC2(C=C(C(=O)N(C)C)c3ccccc32)CC1 | -97.4%
CN(Cc1ccco1)[C@@H]1CN(Cc2cccnc2)C[C@@H]2CCCO[C@@H]21 | 8.49%
Cc1occc1C(=O)N1C[C@H]2CCCC(OCc3cccnc3)[C@H]2C1 (some centres not stated) | 2.72%
Cn1cc(CN2C[C@@H]3COC[C@]3(CNC(=O)c3ccccc3)C2)cn1 | -4.02%
CCOc1ccc(C(=O)N2C[C@@H]3CC[C@H]2CN(C(=O)C2CCC2)C3)cc1 | -4.68%
c1ccc(CNc2ncc(CN3CC[C@@H]4CC[C@H](C3)N4)cn2)cc1 | -3.8%
